Tests used:
HEK293 = assay: Inhibition of human wild-type ABCG2 transfected in HEK293 cells assessed as potentiation of mitoxantrone-induced cytotoxicity by measuring mitoxantrone resistance ratio at 3000 nM after 72 hrs by CCK8 assay relative to parental HEK293 cells
[1] = target: T1, ATP-dependent translocase ABCB1 (Homo sapiens, UniProt P08183); assay: Inhibition of ABCB1 in human KBV1 cells assessed as potentiation of vincristine-induced cytotoxicity by measuring vincristine resistance ratio at 1000 nM after 72 hrs by MTT assay relative to parental KB-3-1 cells (reference value: 356); type: cell-based; settings: kbv1, 72 h, 1 µM
Method in brief: (§1)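 Cells were kept in drug-free DMEM with 10% FCS for 7 days before assay, then plated at 5000 cells/well for 24 h. Drug at various concentrations was added with a nontoxic fixed level of modulator for 72 h, and the read-out was MTT. IC50 came from fitted curves (≥3 experiments). RR = IC50 of the resistant line / IC50 of the parental line.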

[2] = target: T1, ATP-dependent translocase ABCB1; assay: Inhibition of ABCB1 in human NCI-ADR-RES cells assessed as potentiation of doxorubicin-induced cytotoxicity by measuring doxorubicin resistance ratio at 1000 nM after 72 hrs by MTT assay relative to parental OVCAR8 cells (reference value: 46); type: cell-based; settings: ovcar-8, 72 h, 1 µM
Method in brief: as §1

KB-V1 [3] = assay: Induction of apoptosis in human KBV1 cells assessed as late apoptotic cells at 1 uM after 48 hrs by Annexin V-FITC/propidium iodide staining based FACS analysis (reference value: 7.6%); type: functional
[4] = target: T1, ATP-dependent translocase ABCB1; assay: Inhibition of ABCB1 in human NCI-ADR-RES cells assessed as potentiation of colchicine-induced cytotoxicity by measuring colchicine resistance ratio at 1000 nM after 72 hrs by MTT assay relative to parental OVCAR8 cells (reference value: 59); type: cell-based; settings: ovcar-8, 72 h, 1 µM
Method in brief: as §1

KB 3-1 [5] = assay: Potentiation of colchicine-induced apoptosis in human KB-3-1 cells assessed as necrotic cells at 1 uM after 48 hrs by Annexin V-FITC/propidium iodide staining based FACS analysis (reference value: 4.9%); type: functional
KB 3-1 [6] = assay: Potentiation of colchicine-induced apoptosis in human KB-3-1 cells assessed as viable cells at 1 uM after 48 hrs by Annexin V-FITC/propidium iodide staining based FACS analysis (reference value: 38.9%); type: functional; settings: KB 3-1, 48 h, read-out: Activity
[7] = target: T1, ATP-dependent translocase ABCB1; assay: Inhibition of ABCB1 in human KBV1 cells assessed as potentiation of doxorubicin-induced cytotoxicity by measuring doxorubicin resistance ratio at 1000 nM after 72 hrs by MTT assay relative to parental KB-3-1 cells (reference value: 34); type: cell-based; settings: kbv1, 72 h, 1 µM
Method in brief: as §1

KB 3-1 [8] = assay: Induction of apoptosis in human KB-3-1 cells assessed as necrotic cells at 1 uM after 48 hrs by Annexin V-FITC/propidium iodide staining based FACS analysis (reference value: 0.7%); type: functional
KB-V1 [9] = assay: Induction of apoptosis in human KBV1 cells assessed as early apoptotic cells at 1 uM after 48 hrs by Annexin V-FITC/propidium iodide staining based FACS analysis (reference value: 5.3%); type: functional
KB 3-1 [10] = assay: Induction of apoptosis in human KB-3-1 cells assessed as late apoptotic cells at 1 uM after 48 hrs by Annexin V-FITC/propidium iodide staining based FACS analysis (reference value: 5.8%); type: functional
KB 3-1 [11] = assay: Potentiation of colchicine-induced apoptosis in human KB-3-1 cells assessed as late apoptotic cells at 1 uM after 48 hrs by Annexin V-FITC/propidium iodide staining based FACS analysis (reference value: 25.7%); type: functional
[12] = target: T1, ATP-dependent translocase ABCB1; assay: Inhibition of ABCB1 in human KBV1 cells assessed as potentiation of colchicine-induced cytotoxicity by measuring colchicine resistance ratio at 1000 nM after 72 hrs by MTT assay relative to parental KB-3-1 cells (reference value: 55); type: cell-based; settings: kbv1, 72 h, 1 µM
Method in brief: as §1

[13] = target: T1, ATP-dependent translocase ABCB1; assay: Inhibition of ABCB1 in human NCI-ADR-RES cells assessed as potentiation of vincristine-induced cytotoxicity by measuring vincristine resistance ratio at 1000 nM after 72 hrs by MTT assay relative to parental OVCAR8 cells (reference value: 435); type: cell-based; settings: ovcar-8, 72 h, 1 µM
Method in brief: as §1

KB-V1 [14] = assay: Induction of apoptosis in human KBV1 cells assessed as viable cells at 1 uM after 48 hrs by Annexin V-FITC/propidium iodide staining based FACS analysis (reference value: 86.1%); type: functional; settings: KB-V1, 48 h, read-out: Activity
[15] = target: T1, ATP-dependent translocase ABCB1; assay: Inhibition of human ABCB1 transfected in HEK293 cells assessed as potentiation of doxorubicin-induced cytotoxicity by measuring doxorubicin resistance ratio at 1000 nM after 72 hrs by CCK8 assay relative to parental HEK293 cells (reference value: 96); type: cell-based; settings: hek293, 72 h, 1 µM
KB 3-1 [16] = assay: Induction of apoptosis in human KB-3-1 cells assessed as viable cells at 1 uM after 48 hrs by Annexin V-FITC/propidium iodide staining based FACS analysis (reference value: 88.4%); type: functional; settings: KB 3-1, 48 h, read-out: Activity
KB-V1 [17] = assay: Induction of apoptosis in human KBV1 cells assessed as necrotic cells at 1 uM after 48 hrs by Annexin V-FITC/propidium iodide staining based FACS analysis (reference value: 1%); type: functional
KB 3-1 [18] = assay: Potentiation of colchicine-induced apoptosis in human KB-3-1 cells assessed as early apoptotic cells at 1 uM after 48 hrs by Annexin V-FITC/propidium iodide staining based FACS analysis (reference value: 30.5%); type: functional
KB 3-1 [19] = assay: Induction of apoptosis in human KB-3-1 cells assessed as early apoptotic cells at 1 uM after 48 hrs by Annexin V-FITC/propidium iodide staining based FACS analysis (reference value: 5.1%); type: functional

T1 sequence (P08183 whole entry): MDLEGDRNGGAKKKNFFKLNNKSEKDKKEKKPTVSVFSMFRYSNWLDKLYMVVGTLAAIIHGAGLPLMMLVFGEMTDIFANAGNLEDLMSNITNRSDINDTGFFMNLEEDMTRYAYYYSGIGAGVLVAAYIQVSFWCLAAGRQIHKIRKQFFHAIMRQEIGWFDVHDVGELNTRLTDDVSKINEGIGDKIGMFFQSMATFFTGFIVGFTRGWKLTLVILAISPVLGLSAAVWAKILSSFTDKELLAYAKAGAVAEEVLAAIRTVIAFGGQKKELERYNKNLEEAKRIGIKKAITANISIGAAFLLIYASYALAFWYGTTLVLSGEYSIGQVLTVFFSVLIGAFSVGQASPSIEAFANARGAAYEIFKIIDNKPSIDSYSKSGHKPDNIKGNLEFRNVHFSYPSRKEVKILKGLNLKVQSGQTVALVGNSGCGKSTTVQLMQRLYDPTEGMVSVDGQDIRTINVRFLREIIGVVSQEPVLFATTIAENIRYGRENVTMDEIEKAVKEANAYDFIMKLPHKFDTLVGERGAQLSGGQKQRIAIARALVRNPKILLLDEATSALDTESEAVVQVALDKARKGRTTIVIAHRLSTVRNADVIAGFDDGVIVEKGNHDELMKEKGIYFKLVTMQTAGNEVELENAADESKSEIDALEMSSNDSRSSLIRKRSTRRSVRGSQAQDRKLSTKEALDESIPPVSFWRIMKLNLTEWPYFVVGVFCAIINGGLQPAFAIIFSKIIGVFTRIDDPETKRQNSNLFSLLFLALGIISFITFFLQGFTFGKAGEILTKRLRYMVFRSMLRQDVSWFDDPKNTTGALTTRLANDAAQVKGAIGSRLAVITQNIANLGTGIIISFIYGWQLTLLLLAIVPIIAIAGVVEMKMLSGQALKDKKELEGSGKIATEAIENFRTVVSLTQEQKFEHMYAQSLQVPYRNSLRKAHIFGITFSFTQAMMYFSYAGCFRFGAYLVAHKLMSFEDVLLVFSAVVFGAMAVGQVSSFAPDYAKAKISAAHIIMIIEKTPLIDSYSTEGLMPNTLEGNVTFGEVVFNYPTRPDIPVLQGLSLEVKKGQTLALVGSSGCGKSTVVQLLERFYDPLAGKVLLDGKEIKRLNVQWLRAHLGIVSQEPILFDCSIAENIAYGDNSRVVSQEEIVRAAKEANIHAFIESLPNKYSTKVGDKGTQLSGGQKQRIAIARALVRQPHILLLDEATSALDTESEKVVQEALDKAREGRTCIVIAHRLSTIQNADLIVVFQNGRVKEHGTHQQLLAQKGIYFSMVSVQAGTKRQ

Structure (SMILES)	Ratio (HEK293)	Ratio [1]	Ratio [2]	Activity (KB-V1 [3]) [%]	Ratio [4]	Activity (KB 3-1 [5]) [%]	viability at 1 µM (KB 3-1 [6]) [%]	Ratio [7]	Activity (KB 3-1 [8]) [%]	Activity (KB-V1 [9]) [%]	Activity (KB 3-1 [10]) [%]	Activity (KB 3-1 [11]) [%]	Ratio [12]	Ratio [13]	viability at 1 µM (KB-V1 [14]) [%]	Ratio [15]	viability at 1 µM (KB 3-1 [16]) [%]	Activity (KB-V1 [17]) [%]	Activity (KB 3-1 [18]) [%]	Activity (KB 3-1 [19]) [%]
COc1ccc2c3c([nH]c2c1)[C@H](C=C(C)C)N1C(=O)[C@@H]2CCCN2C(=O)[C@@H]1C3	7																			
COc1cc2c(cc1OC)CN(CCc1ccc(NC(=O)c3cc(OC)c(OC)cc3NC(=O)c3cnc4ccccc4c3)cc1)CC2 [TARIQUIDAR]		1	3	5.2	1	5.6	37.2	1	0.2	3.5	4.4	27	1	4	91.1	5	92.1	0.2	30.2	3.3

Reference: ChEMBL document CHEMBL3867440, “Hernandezine, a Bisbenzylisoquinoline Alkaloid with Selective Inhibitory Activity against Multidrug-Resistance-Linked ATP-Binding Cassette Drug Transporter ABCB1” (J Nat Prod, 2016)
